# Screening results: PubChem, several laboratories
# A selection: hits, their analogues and other compounds. The true share with any hit is near 3.5%.
# Pf gamet viab = P. falciparum stage V gametocyte viability inhibition. inhibition, % at 10.9 µM. AID 743093. 150,000 tested, 0.065% active. P. falciparum stage V gametocytes, ATP luminescence, 24 h;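 active = inhibition above the mean plus 3 SD of compounds within the control limits, set per campaign, cut at about 38% in these data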
# NF-kB neuron act = raises NF-kB expression in human neuronal cells | 190,000 tested, 1.6% active | AID 1239 | NF-kB reporter expression; stronger effect = higher value | fold change at 12.5 µM; in the data active = fold change above about 3.3
# APP 5'UTR act = APP 5'UTR luciferase reporter activation; SH-SY5Y APP 5'UTR luciferase reporter, luminescence; zero percent = DMSO vehicle wells; 190,000 tested, 1% active; AID 1276; activation, % at 2 µM;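 active = activation above a set limit, based on mean plus 3 SD of controls, cut at about 140% in these data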
# FLuc inhib CS = Photinus pyralis luciferase inhibition counter-screen. P08659. ATPLite firefly luciferase biochemical luminescence, 10 min. inhibition, % at 10 µM. 200,000 tested, 1.5% active;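 active = inhibition above about 50% when tested at 10 µM, limit read from the data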
# Target sequence (P08659 whole entry, looked up): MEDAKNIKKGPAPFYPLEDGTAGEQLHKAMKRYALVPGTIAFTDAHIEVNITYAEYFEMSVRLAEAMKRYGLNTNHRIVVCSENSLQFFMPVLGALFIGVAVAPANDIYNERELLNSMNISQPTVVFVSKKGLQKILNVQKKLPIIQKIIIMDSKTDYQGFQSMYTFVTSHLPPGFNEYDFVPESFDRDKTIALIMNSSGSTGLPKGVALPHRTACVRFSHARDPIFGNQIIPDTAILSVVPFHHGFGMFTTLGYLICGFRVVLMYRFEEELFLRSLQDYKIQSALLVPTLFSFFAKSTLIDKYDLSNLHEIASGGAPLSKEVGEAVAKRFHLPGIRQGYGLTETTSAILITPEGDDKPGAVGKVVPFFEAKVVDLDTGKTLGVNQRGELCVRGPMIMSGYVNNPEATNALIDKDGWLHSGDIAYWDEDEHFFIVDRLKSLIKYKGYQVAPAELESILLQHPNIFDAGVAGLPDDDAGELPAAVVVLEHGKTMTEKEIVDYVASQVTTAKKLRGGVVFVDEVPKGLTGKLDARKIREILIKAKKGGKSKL
# STAT1 activator = activators of IFN-gamma induced STAT1 signaling | NIH 3T3 STAT1-luciferase reporter, luminescence; 100% = IFN-gamma alone, no compound | activation (% of control), % at 5.5 µM | 200,000 tested, 2.6% active | AID 932;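 active = activation above the screen-wide mean activation plus 3 SD, cut at about 130% in these data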
# FLuc act counter = affects firefly luciferase, flagging false hits in luciferase stimulation screens | P08659 | ATPlite luciferase biochemical, luminescence, 10 min; 0 = ATP-free wells, 1 = DMSO control | activation factor at 10 µM | 200,000 tested, under 10 active | AID 1027;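 active = luciferase activation factor, scaled between plate controls, of at least 2 with compound at 10 µM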
#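 Material: Luciferase/luciferin reagent mix | Doses: Test compounds dosed from 2 mM stocks in 100% DMSO | Timing: 10 min incubation after luciferase reagent addition, room temperature | Measured by: Luminescence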
# A number is an active result; . = inactive; / = no result given.
SMILES,Pf gamet viab,NF-kB neuron act,APP 5'UTR act,FLuc inhib CS,STAT1 activator,FLuc act counter
Cc1cnc(NC(=O)CCNC(=O)c2ccccc2Cl)s1,.,.,.,.,.,.
Cc1ccc(-c2cnc3c(Cl)c(C)nn3c2)cc1,/,6.5,244,58,.,.
NS(=O)(=O)c1ccc2nc(NC(=O)c3ccc(Br)o3)sc2c1,/,.,.,.,129,.
CC(/C=N/NC(=O)c1ccncc1)=C\c1ccccc1,.,.,.,61,.,.
COc1ccc([C@H]2CC(=O)C=C(C#CC(C)(C)C)C2)cc1,.,/,/,/,/,/
Cc1ccc2c(c1)c1c(n2CCc2ccc(C)nc2)CCN(C)C1,.,/,/,/,/,/
CCOc1ccc(C(=O)NC2=NCCS2)cc1,.,.,.,52,139,.
CCOC(=O)c1nn(-c2ccc(C)cc2)cc1C(=O)c1ccccc1,.,6.6,145,64,144,.
Cc1ccc(OC(=O)c2cccc(S(=O)(=O)N(C)C)c2)c(-n2nc3ccccc3n2)c1,.,.,.,.,.,.
CC(/C=N/NC(=O)c1nn(C)c(C)c1Br)=C\c1ccccc1,.,.,.,80,132,.
Fc1ccccc1-c1nc(-c2ccncc2)no1,.,/,/,/,/,/
NS(=O)(=O)c1ccc2nc(NC(=O)c3ccncc3)sc2c1,.,/,.,64,.,.
COC(=O)C(C)(C(=O)OC)c1ccc(C(F)(F)F)cc1[N+](=O)[O-],.,.,.,.,.,.
S=C(Nc1ccc(Cl)c(Cl)c1)N1CCOCC1,.,.,.,.,.,.
CCc1ccc(-c2cc(C(=O)N/N=C/c3ccccn3)[nH]n2)cc1,.,.,.,.,.,.
Clc1ncccc1-c1nnn(-c2ccccc2)n1,.,6.5,.,70,134,.
CCOC(=O)COc1ccc2c(=O)cc(-c3ccccc3)oc2c1,.,/,/,/,/,/
O=C(NC(=S)Nc1ccc2ncccc2c1)c1ccccc1,.,.,.,.,131,.
COc1ccc(/C=C/C(=O)c2ccccc2O)cc1,/,5,.,.,.,.
CCN1CCN(C(=O)c2ccc(-c3nc4ccccc4s3)s2)CC1,.,4.18,.,.,129.6,.
C=CCOc1ccc(/C=C/C(=O)Nc2ccc(C(=O)NC)cc2)cc1,.,.,.,.,.,.
CCCC(O)(CCC)C(=O)NN(C(=O)CCl)c1ccccc1,/,7.2,.,.,.,.
CCn1ccc(C(=O)Nc2ccccc2Cl)n1,/,4.1,162,.,138,.
Cc1ccc(NCc2nnc(SCC(N)=O)n2CCc2ccccc2)cc1,/,.,.,.,.,.
COC(=O)c1ccc2nc(-c3ccc4c(c3)OCO4)cn2c1,.,5,.,85,.,.
SMILES,Pf gamet viab,NF-kB neuron act,APP 5'UTR act,FLuc inhib CS,STAT1 activator,FLuc act counter
CN(C)c1ccc(C(=O)Nc2nc3c(s2)CCCC3)cc1,/,.,.,58,.,.
Cc1cc(C2=CC(=O)C[C@H](c3ccc4c(c3)OCO4)C2)ccc1F,.,/,/,/,/,/
CCCN1CCN(C(=O)c2ccccc2-c2nc3ccccc3s2)CC1,.,.,.,.,.,.
CCC(C)c1ccc(O)c(NC(=O)c2cccnc2)c1 (configuration not stated),/,.,.,.,.,.
COc1ccc(CN=C2NN=C(c3ccc(Cl)cc3)CS2)cc1,.,.,.,.,144,.
Nc1ccc(Oc2ccc(Br)cc2)cc1,.,3.5,.,.,.,.
CN(Cc1cc2ccccc2[nH]c1=O)C(=O)COc1ccccc1,.,/,/,/,/,/
COc1ccc(NC(C)=O)cc1S(=O)(=O)Nc1ccc(C(=O)N2CCCC2)cc1,.,/,/,/,/,/
CCOC(=O)C(C#N)C(c1cccnc1)c1c(C)[nH][nH]c1=O (configuration not stated),40,.,.,.,.,.
COc1ccc(CN=C2Nc3ccccc3CS2)cc1,.,6.7,200,53,.,.
Cc1cccc(N=C2NN=C(c3ccc4c(c3)OCCO4)CS2)c1,/,.,140.0,81.2,.,.
CCc1cccc(CC)c1N(COC)C(=O)Cn1ccccc1=N,/,.,.,.,.,.
O=C(CN1C(=O)S/C(=C/c2ccc(N3CCOCC3)cc2)C1=O)N1CCOCC1,.,.,.,76,.,.
O=c1cc(-c2ccccc2)nc(N2CCN(Cc3ccc4c(c3)OCO4)CC2)[nH]1,.,.,.,.,.,.
CCn1c(C)nc2cc(C(=O)N/N=C/c3ccccc3)ccc21,/,.,.,.,145,.
O=C(NC(=S)Nc1ccccc1)c1ccc(Br)o1,.,.,.,.,138,.
COC(=O)c1ccc(CO/N=C2\CCCc3nonc32)cc1,.,.,.,.,139,.
CCc1nnc(NS(=O)(=O)c2ccc(N=Cc3c(C)[nH]n(-c4ccc(C)c(C)c4)c3=O)cc2)s1,.,.,.,66,.,.
Cc1c(/C=C/C(=O)c2ccc(O)cc2)cnn1C,/,.,.,58,.,.
O=C(Nc1ccc(Cl)c(Cl)c1)N1CC=CCC1,.,3.5,.,.,.,.
CC1Oc2ccccc2C=C1/C=N/NC(=O)c1ccccc1O (configuration not stated),.,.,.,78,.,.
O=C(NCc1ccco1)c1ccc([N+](=O)[O-])o1,.,5.6,.,.,.,.
COc1ccc(/C=N/Nc2ncccc2[N+](=O)[O-])c(OC)c1,.,7.9,137,63,.,.
Cc1ccc(CN2CCN(CC(C)C)C(CCO)C2)s1 (configuration not stated),.,.,.,.,135,.
Cc1cc(NC(=O)NC(=O)c2cccc(OC(F)(F)C(F)F)c2)n[nH]1,/,.,.,.,132,.
SMILES,Pf gamet viab,NF-kB neuron act,APP 5'UTR act,FLuc inhib CS,STAT1 activator,FLuc act counter
CCCc1cc(=O)[nH]c(SCC(=O)N2CCN(S(=O)(=O)c3ccc4ccccc4c3)CC2)n1,64,.,.,.,.,.
O=C(/C=C/c1ccccc1)Nc1ccc(Br)cn1,/,.,.,.,142,.
COc1ccc(-c2cc(CS(=O)(=O)c3ccccc3)on2)cc1,.,.,.,.,142,.
Cc1ccc(NC(CC(=O)c2ccccc2)C(=O)O)cc1Cl (configuration not stated),.,/,/,/,/,/
CC1CCN(CC(=O)Nc2ccc(S(=O)(=O)NC3CC3)cc2)CC1,.,/,/,/,/,/
CC(=O)Nc1ccc(-c2csc(NCc3ccco3)n2)cc1,/,3.7,.,.,137,.
Cc1cccc(C(=O)c2cn[nH]c2-c2ccc(C)cc2O)c1,.,/,/,/,/,/
Cc1ccc(/C=N/NC(=O)c2c(C)nc3ccc(Cl)cn23)cc1,.,/,/,/,/,/
CCOc1ccc(NC(=O)c2ccccc2CO)cc1,.,.,.,.,.,.
COc1ccc2c(c1)CCc1c(C(=O)N3CCCCCC3)noc1-2,.,3.4,.,.,136.2,.
Cc1ccc(C(=O)N2N=C3c4ccccc4S(=O)(=O)N3[C@H]2N(C)C)cc1,/,.,.,.,.,.
COc1ccc(OCC(=O)NNC(=O)c2ccccn2)cc1,/,.,.,.,.,.
O=C(CSc1ccccc1)Nc1ccc(-c2nc3ccccc3[nH]2)cc1,.,.,.,.,131,.
O=C(NCCC1=CCCCC1)c1cnc2n(c1=O)CCS2,/,.,.,.,133,.
